# Results taken from PMC3983348 (Journal of Medicinal Chemistry, 2014).
# pIC50: −log10 of the molar value. Where two headings read alike, the source gives them in different places.
# Columns and labels:
# [1] = test system: panel of 60 different human cancer cell lines; assay: NCI-60 five-dose assay, mean graph midpoint; type: cell-based; details: mean graph midpoint of growth inhibition, five-dose assay 10^–8 to 10^–4 M
# recombinant Top1 = target: T1, recombinant Top1 (Homo sapiens, UniProt P11387); assay: Top1-mediated DNA cleavage assay; type: biochemical; details: compound-induced DNA cleavage, score based on the activity of 1 μM camptothecin
# T1 sequence (P11387 1-765): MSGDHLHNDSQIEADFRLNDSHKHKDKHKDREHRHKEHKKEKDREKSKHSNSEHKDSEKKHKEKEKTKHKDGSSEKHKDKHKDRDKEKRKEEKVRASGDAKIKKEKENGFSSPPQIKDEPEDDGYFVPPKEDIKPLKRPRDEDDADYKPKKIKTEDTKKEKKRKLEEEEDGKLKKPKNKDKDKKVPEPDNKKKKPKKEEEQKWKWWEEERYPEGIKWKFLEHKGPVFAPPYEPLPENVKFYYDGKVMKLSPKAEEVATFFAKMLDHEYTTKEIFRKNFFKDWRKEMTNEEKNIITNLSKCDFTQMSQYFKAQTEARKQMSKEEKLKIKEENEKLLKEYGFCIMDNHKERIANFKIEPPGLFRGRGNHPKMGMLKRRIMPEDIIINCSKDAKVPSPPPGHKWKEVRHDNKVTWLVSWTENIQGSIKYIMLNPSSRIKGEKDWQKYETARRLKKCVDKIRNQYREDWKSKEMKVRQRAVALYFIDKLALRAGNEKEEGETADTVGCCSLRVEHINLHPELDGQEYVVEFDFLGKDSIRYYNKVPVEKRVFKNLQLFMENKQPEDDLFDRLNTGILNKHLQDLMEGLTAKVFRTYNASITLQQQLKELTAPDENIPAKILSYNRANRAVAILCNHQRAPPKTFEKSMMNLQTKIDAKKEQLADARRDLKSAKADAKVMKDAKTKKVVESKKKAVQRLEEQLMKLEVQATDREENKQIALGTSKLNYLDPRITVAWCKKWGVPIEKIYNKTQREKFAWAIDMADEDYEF
# melanoma, UACC-62 = assay: NCI-60 five-dose assay, UACC-62; type: cell-based; details: Homo sapiens, UACC-62, read-out: cytotoxicity GI50, melanoma, UACC-62
# Outline: (§1)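 Run in the National Cancer Institute's NCI-60 human cancer cell panel. Test compounds were first screened in a one-dose assay at 10–5 M, reading growth percent relative to vehicle-treated control.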
# recombinant TDP1 = recombinant TDP1 (Homo sapiens, UniProt Q9NUW8); assay: Gel-based assay measuring the inhibition of recombinant TDP1; type: biochemical
# recombinant TDP1, sequence (Q9NUW8 whole entry): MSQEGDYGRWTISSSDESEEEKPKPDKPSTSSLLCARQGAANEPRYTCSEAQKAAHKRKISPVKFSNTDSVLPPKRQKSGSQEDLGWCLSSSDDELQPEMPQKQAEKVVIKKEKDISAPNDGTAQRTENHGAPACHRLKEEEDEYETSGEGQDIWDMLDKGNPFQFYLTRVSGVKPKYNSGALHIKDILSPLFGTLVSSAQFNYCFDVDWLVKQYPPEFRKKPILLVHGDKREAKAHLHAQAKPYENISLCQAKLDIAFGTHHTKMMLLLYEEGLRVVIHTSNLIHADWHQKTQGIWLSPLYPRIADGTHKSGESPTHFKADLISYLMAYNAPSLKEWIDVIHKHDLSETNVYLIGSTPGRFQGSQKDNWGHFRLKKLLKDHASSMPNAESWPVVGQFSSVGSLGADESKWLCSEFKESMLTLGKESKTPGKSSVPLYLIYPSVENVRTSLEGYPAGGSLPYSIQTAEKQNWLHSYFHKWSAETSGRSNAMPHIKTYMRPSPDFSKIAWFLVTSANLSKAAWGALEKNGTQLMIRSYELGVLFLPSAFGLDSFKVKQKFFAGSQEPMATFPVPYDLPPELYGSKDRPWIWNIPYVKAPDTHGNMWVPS
# Outline: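 Gel assay: a 5′-[32P]-labeled single-stranded DNA oligonucleotide with a 3′-phosphotyrosine (N14Y) was incubated with 5 pM recombinant TDP1 and test compound for 15 min at room temperature. Samples were run on 16% denaturing PAGE and quantified by phosphorimager densitometry.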
# renal, SN12C = assay: NCI-60 five-dose assay, SN12C; type: cell-based; details: Homo sapiens, read-out: cytotoxicity GI50, renal, SN12C
# Outline: as §1
# [2] = read-out: TDP1 inhibition, score according to IC50
SMILES,Top1 cleavage (recombinant Top1),pIC50 (recombinant TDP1; [2]),MGM [1] [µM],further results
COc1cc2c3c(n(C[C@@H]4O[C@H](CO)[C@@H](O)[C@H](O)[C@H]4O)c(=O)c2cc1OC)-c1cc2c(cc1C3=O)OCO2 [Compound 62],"++ (++, between 50% and 75% activity)",3.95 to 4.43,,pIC50 (recombinant TDP1; read-out: TDP1 IC50): ≤ 4.92
"O=C1c2ccccc2-c2c1c1ccc([N+](=O)[O-])cc1c(=O)n2CC(O)CO (stereo not drawn) [Compound 63, (2′RS)-5,6-Dihydro-6-(2′,3′-dihydroxypropyl)-3-nitro-5,11-dioxo-11H-indeno[1,2-c]isoquinoline]","+++ (+++, between 75% and 95% activity)",,0.389 ± 0.013,
"O=C1c2ccccc2-c2c1c1ccc([N+](=O)[O-])cc1c(=O)n2C[C@@H](O)CO [Compound 64, (2′R)-5,6-Dihydro-6-(2′,3′-dihydroxypropyl)-3-nitro-5,11-dioxo-11H-indeno[1,2-c]isoquinoline]","+++ (+++, between 75% and 95% activity)",,0.332 ± 0.022,
"O=C1c2ccccc2-c2c1c1ccc([N+](=O)[O-])cc1c(=O)n2C[C@@H](O)[C@H](O)[C@H](O)CO [Compound 65, (2′R,3′S,4′R)-5,6-Dihydro-6-(2′,3′,4′,5′-tetrahydroxypentyl)-3-nitro-5,11-dioxo-11H-indeno[1,2-c]isoquinoline]",++++,3.95 to 4.43,1.58,"GI50 (renal, SN12C): 2.69 µM"
"O=C1c2ccccc2-c2c1c1ccc([N+](=O)[O-])cc1c(=O)n2C[C@H](O)[C@H](O)[C@H](O)CO [Compound 66, (2′S,3′S,4′R)-5,6-Dihydro-6-(2′,3′,4′,5′-tetrahydroxypentyl)-3-nitro-5,11-dioxo-11H-indeno[1,2-c]isoquinoline]",++++(+),,0.508 ± 0.041,
"O=C1c2ccccc2-c2c1c1ccc([N+](=O)[O-])cc1c(=O)n2C[C@@H](O)[C@@H](O)[C@H](O)CO [Compound 67, (2′R,3′R,4′R)-5,6-Dihydro-6-(2′,3′,4′,5′-tetrahydroxypentyl)-3-nitro-5,11-dioxo-11H-indeno[1,2-c]isoquinoline]",++++,4.43 to 4.92,1.66,
"O=C1c2ccccc2-c2c1c1ccc([N+](=O)[O-])cc1c(=O)n2C[C@H](O)[C@@H](O)[C@H](O)CO [Compound 68, (2′S,3′R,4′R)-5,6-Dihydro-6-(2′,3′,4′,5′-tetrahydroxypentyl)-3-nitro-5,11-dioxo-11H-indeno[1,2-c]isoquinoline]",++++(+),3.95 to 4.43,0.372 ± 0.024,
"O=C1c2ccccc2-c2c1c1ccc([N+](=O)[O-])cc1c(=O)n2C[C@@H](O)[C@@H](O)[C@H](O)[C@H](O)CO [Compound 70, (2′R,3′R,4′R,5′R)-5,6-Dihydro-6-(2′,3′,4′,5′,6′-pentahydroxyhexyl)-3-nitro-5,11-dioxo-11H-indeno[1,2-c]isoquinoline]",++++,3.95 to 4.43,16.6,
O=C1c2ccccc2-c2c1c1ccc([N+](=O)[O-])cc1c(=O)n2C[C@@H]1O[C@H](CO)[C@@H](O)[C@H](O)[C@H]1O [Compound 71],"++ (++, between 50% and 75% activity)",4.43 to 4.92,,pIC50 (recombinant TDP1): ≤ 4.92

# Further lines, with some results ahead:
Top1 cleavage (recombinant Top1),pIC50 (recombinant TDP1; [2]),SMILES,MGM [1] [µM],further results
++++,,"COc1cc2c3c(n(CC(O)CO)c(=O)c2cc1OC)-c1cc2c(cc1C3=O)OCO2 (stereo not drawn) [Compound 52, (2′RS)-5,6-Dihydro-6-(2′,3′-dihydroxypropyl)-2,3-dimethoxy-8,9-methylenedioxy-5,11-dioxo-11H-indeno[1,2-c]isoquinoline]",0.065 ± 0.011,
++++,,"COc1cc2c3c(n(C[C@H](O)CO)c(=O)c2cc1OC)-c1cc2c(cc1C3=O)OCO2 [Compound 53, (2′S)-5,6-Dihydro-6-(2′,3′-dihydroxypropyl)-2,3-dimethoxy-8,9-methylenedioxy-5,11-dioxo-11H-indeno[1,2-c]isoquinoline]",0.049 ± 0.003,
++++,,"COc1cc2c3c(n(C[C@@H](O)CO)c(=O)c2cc1OC)-c1cc2c(cc1C3=O)OCO2 [Compound 54, (2′R)-5,6-Dihydro-6-(2′,3′-dihydroxypropyl)-2,3-dimethoxy-8,9-methylenedioxy-5,11-dioxo-11H-indeno[1,2-c]isoquinoline]",0.166 ± 0.005,"GI50 (melanoma, UACC-62): 0.025 µM"
"+++ (+++, between 75% and 95% activity)",,"COc1cc2c3c(n(C[C@@H](O)[C@H](O)[C@H](O)CO)c(=O)c2cc1OC)-c1cc2c(cc1C3=O)OCO2 [Compound 55, (2′R,3′S,4′R)-5,6-Dihydro-6-(2′,3′,4′,5′-tetrahydroxypentyl)-2,3-dimethoxy-8,9-methylenedioxy-5,11-dioxo-11H-indeno[1,2-c]isoquinoline]",5.62 ± 0.18,
,3.95 to 4.43,"COc1cc2c3c(n(C[C@H](O)[C@H](O)[C@H](O)CO)c(=O)c2cc1OC)-c1cc2c(cc1C3=O)OCO2 [Compound 56, (2′S,3′S,4′R)-5,6-Dihydro-6-(2′,3′,4′,5′-tetrahydroxypentyl)-2,3-dimethoxy-8,9-methylenedioxy-5,11-dioxo-11H-indeno[1,2-c]isoquinoline]",1.43 ± 0.44,
++++,,"COc1cc2c3c(n(C[C@@H](O)[C@@H](O)[C@H](O)CO)c(=O)c2cc1OC)-c1cc2c(cc1C3=O)OCO2 [Compound 57, (2′R,3′R,4′R)-5,6-Dihydro-6-(2′,3′,4′,5′-tetrahydroxypentyl)-2,3-dimethoxy-8,9-methylenedioxy-5,11-dioxo-11H-indeno[1,2-c]isoquinoline]",2.94 ± 0.52,
"++ (++, between 50% and 75% activity)",3.95 to 4.43,"COc1cc2c3c(n(C[C@H](O)[C@@H](O)[C@@H](O)[C@H](O)CO)c(=O)c2cc1OC)-c1cc2c(cc1C3=O)OCO2 [Compound 59, (2′S,3′R,4′S,5′R)-5,6-Dihydro-6-(2′,3′,4′,5′,6′-pentahydroxyhexyl)-2,3-dimethoxy-8,9-methylenedioxy-5,11-dioxo-11H-indeno[1,2-c]isoquinoline]",,
"+++ (+++, between 75% and 95% activity)",,"COc1cc2c3c(n(C[C@H](O)[C@@H](O)[C@H](O)[C@H](O)CO)c(=O)c2cc1OC)-c1cc2c(cc1C3=O)OCO2 [Compound 60, (2′S,3′R,4′R,5′R)-5,6-Dihydro-6-(2′,3′,4′,5′,6′-pentahydroxyhexyl)-2,3-dimethoxy-8,9-methylenedioxy-5,11-dioxo-11H-indeno[1,2-c]isoquinolone]",,
++++,,"COc1cc2c3c(n(C[C@@H](O)[C@@H](O)[C@H](O)[C@H](O)CO)c(=O)c2cc1OC)-c1cc2c(cc1C3=O)OCO2 [Compound 61, (2′R,3′R,4′R,5′R)-5,6-Dihydro-6-(2′,3′,4′,5′,6′-pentahydroxyhexyl)-2,3-dimethoxy-8,9-methylenedioxy-5,11-dioxo-11H-indeno[1,2-c]isoquinoline]",,
